The source of these data is ChEMBL document CHEMBL3272298, “Use of adenine nucleotide derivatives to assess the potential of exo-active-site-directed reagents as species- or isozyme-specific enzyme inactivators. 2. Isozyme-specific inactivation of a mammalian enzyme and its significance in the possible design of fetal isozyme targeted antineoplastic agents” (J Med Chem, 1978).

Data set [1] deals with Pyruvate kinase PKLR (Rattus norvegicus) (UniProt P12928). Description: Inactivation of Sprague-Dawley rat pyruvate kinase L using PEP as substrate at 10 mM at pH 7 after 8 hrs by spectrophotometric analysis. Summed up:
(§1)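 Electrofocused isozymes, at tenfold (M) or twofold (L, K) assay level, exposed at pH 7.0 and 22 °C to Mg salts of the analogues. Medium: triethanolamine buffer with MgCl2, KCl, NADH, fructose diphosphate and lactate dehydrogenase, no ADP or PEP. Exposure was 8 h at 5 mM, or up to 10 mM for the liver isozyme; M controls were followed to 24 h. Timed aliquots were assayed by the coupled LDH method at 340 nm with 0.373 mM ADP, against controls lacking analogue.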

For data set [2] the target is unchanged. Description: Inactivation of Sprague-Dawley rat pyruvate kinase L using PEP as substrate at 5 mM at pH 7 after 8 hrs by spectrophotometric analysis. An outline of the steps:
as §1

A short description of data set [3]: Retardation factor of the compound using 1-butanol-acetic acid-water as solvent system by paper chromatography. Format: physicochemical. The note with it: buffer.
In data set [4] the target is Pyruvate kinase PKM (Rattus norvegicus) (UniProt P11980). In words: Inactivation of Sprague-Dawley rat pyruvate kinase M using PEP as substrate at 5 mM at pH 7 after 8 hrs by spectrophotometric analysis. An outline of the steps:
as §1

The species named for data set [5] is Rattus norvegicus. In words: Inactivation of Sprague-Dawley rat pyruvate kinase K using PEP as substrate at 5 mM at pH 7 after 8 hrs by spectrophotometric analysis. Summed up: as §1
The target in data set [6] is Pyruvate kinase PKLR (Rattus norvegicus) (UniProt P12928). In words: Half life for inactivation of Sprague-Dawley rat pyruvate kinase L using PEP as substrate by spectrophotometric analysis. An outline of the steps:
(§2)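 Liver isozyme incubated at 22 °C with Mg salt of the analogue at 3.0–10.0 mM in triethanolamine buffer with MgCl2, KCl, NADH, fructose diphosphate and lactate dehydrogenase, without ADP or PEP. Aliquots taken over time and assayed at 340 nm with 0.373 mM ADP. Pseudo-first-order inactivation half-times were derived, with t1/2 extrapolated to infinite inhibitor level, and apparent K from the rate-saturation analysis.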

Data set [7] shares this target. Description: Inactivation of Sprague-Dawley rat pyruvate kinase L using PEP as substrate at 5 mM at pH 7 after 8 hrs by spectrophotometric analysis in presence of 5 mM ADP. Summed up: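 Liver isozyme exposed to 5 mM Mg-analogue together with 5 mM ADP for 8 h at 22 °C, pH 7.0, in triethanolamine/MgCl2/KCl medium. Remaining activity was measured in timed aliquots by the LDH-coupled 340 nm assay with 0.373 mM ADP.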

For data set [8] the target is unchanged. In words: Inactivation of Sprague-Dawley rat pyruvate kinase L using PEP as substrate at 7 mM pretreated with pyruvate kinase K by spectrophotometric analysis.
The species entered for data set [9] is Rattus norvegicus. Description: Activity at Sprague-Dawley rat pyruvate kinase K assessed as initial enzyme reaction velocity at 0.21 mM by spectrophotometric analysis relative to ADP. An outline of the steps:
(§3)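 Isozymes K, L and M from male Sprague-Dawley rat kidney, liver and muscle, partially purified by electrofocusing and dialyzed. Assay in 0.05 M triethanolamine-HCl pH 7.0 with 5 mM MgCl2, 67 mM KCl, 0.56 mM phosphoenolpyruvate, 0.4 mM NADH, 10 μM fructose 1,6-diphosphate, 0.21 mM nucleotide and lactate dehydrogenase. After 5 min preincubation, the nucleotide starts the reaction. Initial rate at 340 nm, 22 °C, expressed relative to ADP (100).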

Data set [10] concerns the target Pyruvate kinase PKM (Rattus norvegicus) (UniProt P11980). Description: Inactivation of Sprague-Dawley rat pyruvate kinase M using PEP as substrate at 7 mM pretreated at 22 degC for 2 hrs with pyruvate kinase L measured for 3.5 hrs by spectrophotometric analysis. Summed up:
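Liver isozyme treated with the analogue (7 mM) for 2 h at 22 °C under the usual inactivation conditions, then an approximately equal activity of muscle isozyme added. Muscle activity followed for a further 3.5 h by the LDH-coupled 340 nm assay.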

The species entered for data set [11] is Rattus norvegicus. In words: Inactivation of Sprague-Dawley rat pyruvate kinase K using PEP as substrate at 7 mM pretreated with pyruvate kinase L by spectrophotometric analysis.
The next data set addresses Pyruvate kinase PKM (Rattus norvegicus, UniProt P11980). Description: Drug metabolism assessed as Sprague-Dawley rat pyruvate kinase M-mediated drug conversion. The class given is ADME. An outline of the steps:
(§4)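 Each isozyme preparation (K, L, M) incubated with the analogue under inactivation conditions: pH 7.0, 22 °C, triethanolamine buffer with MgCl2 and KCl. Conversion of the analogue to other compounds checked by paper electrophoresis at pH 3.5.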

In data set [12] the target is T1, Pyruvate kinase PKLR (Rattus norvegicus, UniProt P12928). In words: Binding affinity to Sprague-Dawley rat pyruvate kinase L assessed as apprent enzyme-inhibitor dissociation constant using PEP as substrate by spectrophotometric analysis. The note with it: read-out: Kd(app). An outline of the steps: as §2
In data set [13] the target is T1, Pyruvate kinase PKLR. In words: Drug metabolism assessed as Sprague-Dawley rat pyruvate kinase L-mediated drug conversion. The class given is ADME. Summed up: as §4
The target in data set [14] is Pyruvate kinase PKLR (Rattus norvegicus) (UniProt P12928). In words: Inactivation of Sprague-Dawley rat pyruvate kinase L using PEP as substrate at 7 mM pretreated with pyruvate kinase M measured for 4 hrs by spectrophotometric analysis. An outline of the steps: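 Muscle isozyme first exposed to the analogue (7 mM) under the usual inactivation conditions at 22 °C, then liver isozyme added. Liver isozyme inactivation was followed over 4 h by the LDH-coupled 340 nm assay.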

Data set [15] deals with Pyruvate kinase PKM (Rattus norvegicus) (UniProt P11980). In words: Activity at Sprague-Dawley rat pyruvate kinase M assessed as initial enzyme reaction velocity at 0.21 mM by spectrophotometric analysis relative to ADP. Summed up:
as §3

Data set [16] concerns the target Pyruvate kinase PKLR (Rattus norvegicus) (UniProt P12928). Description: Activity at Sprague-Dawley rat pyruvate kinase L assessed as initial enzyme reaction velocity at 0.21 mM by spectrophotometric analysis relative to ADP. Summed up:
as §3

Data set [17] is described as follows: Drug metabolism assessed as Sprague-Dawley rat pyruvate kinase K-mediated drug conversion. Format: ADME. An outline of the steps:
as §4

Activity calls are given as the source filed them. The rule behind the calls is not given here.

Chain of Pyruvate kinase PKM (Rattus norvegicus) (P11980 whole entry): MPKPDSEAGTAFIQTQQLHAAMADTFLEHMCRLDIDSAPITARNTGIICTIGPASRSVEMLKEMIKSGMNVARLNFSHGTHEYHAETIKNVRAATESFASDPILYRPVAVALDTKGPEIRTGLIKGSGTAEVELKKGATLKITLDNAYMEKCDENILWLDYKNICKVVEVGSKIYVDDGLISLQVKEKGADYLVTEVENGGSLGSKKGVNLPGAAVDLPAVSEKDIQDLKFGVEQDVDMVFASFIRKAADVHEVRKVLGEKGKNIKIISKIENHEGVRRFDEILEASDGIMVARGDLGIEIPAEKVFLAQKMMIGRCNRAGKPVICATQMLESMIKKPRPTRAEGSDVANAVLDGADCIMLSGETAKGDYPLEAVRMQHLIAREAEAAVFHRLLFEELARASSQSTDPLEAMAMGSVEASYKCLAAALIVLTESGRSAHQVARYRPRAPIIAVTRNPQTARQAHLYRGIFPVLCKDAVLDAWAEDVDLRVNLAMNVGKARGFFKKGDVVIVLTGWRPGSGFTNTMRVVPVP
Chain of Pyruvate kinase PKLR (Rattus norvegicus) (P12928 whole entry): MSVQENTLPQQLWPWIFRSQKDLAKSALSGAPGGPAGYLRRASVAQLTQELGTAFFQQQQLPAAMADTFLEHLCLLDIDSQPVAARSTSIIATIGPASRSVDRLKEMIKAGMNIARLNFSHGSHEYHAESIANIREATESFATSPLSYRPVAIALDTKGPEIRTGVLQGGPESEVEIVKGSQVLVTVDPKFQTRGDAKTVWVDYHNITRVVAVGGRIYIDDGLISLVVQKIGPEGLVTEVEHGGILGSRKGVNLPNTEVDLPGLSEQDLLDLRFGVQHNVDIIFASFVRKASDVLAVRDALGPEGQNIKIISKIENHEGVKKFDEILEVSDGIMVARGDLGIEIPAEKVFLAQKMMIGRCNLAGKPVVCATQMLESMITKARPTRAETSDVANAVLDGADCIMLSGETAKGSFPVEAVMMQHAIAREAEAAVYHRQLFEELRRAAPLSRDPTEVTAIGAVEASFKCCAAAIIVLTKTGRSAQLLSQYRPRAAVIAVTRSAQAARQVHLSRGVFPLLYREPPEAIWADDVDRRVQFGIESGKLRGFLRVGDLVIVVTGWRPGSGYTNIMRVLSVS
T1 sequence (P12928 whole entry): as above
Chain of Pyruvate kinase PKM (P11980 whole entry): as the sequence (P11980 whole entry) above

In the case of `O=C(CI)NCCCCCCCCNc1ncnc2c1ncn2[C@@H]1O[C@H](COP(=O)(O)O)[C@@H](O)[C@H]1O`, the inhibition (in general, how much of the control response was suppressed) in [1] was “inactive”.
`O=C(CI)NCCCCNc1ncnc2c1ncn2[C@@H]1O[C@H](COP(=O)(O)OP(=O)(O)O)[C@@H](O)[C@H]1O`: the inhibition entry (in [2]; in [4]; in the data set filed under Rattus norvegicus [5]) was “inactive” in each case. The same compound showed a Rf in data set [3] of 0.58.
In data set [2], `O=C(CI)NCCCCCCCCNc1ncnc2c1ncn2[C@@H]1O[C@H](COP(=O)(O)OP(=O)(O)O)[C@@H](O)[C@H]1O` gave an inhibition of 80%. In addition, the T1/2 in data set [6] was 23 min. Also, the inhibition result (in data set [7]; in [10]; in the data set filed under Rattus norvegicus [11]; in the data set filed under Rattus norvegicus [5]) was “inactive” in each case. In addition, the inhibition result in data set [8] and in data set [14] was “Active” each time. The Activity amounted to 21% in the data set filed under Rattus norvegicus [9], 54% in data set [15] and 13% in [16]. Moreover, the Drug metabolism entry (on Pyruvate kinase PKM; on Pyruvate kinase PKLR [13]; in [17]) was “metabolite_notdetected” each time. The Kd at Pyruvate kinase PKLR [12] was found to be 36 mM. The Rf in data set [3] stood at 0.71.
As for `O=C(CI)NCCNc1ncnc2c1ncn2[C@@H]1O[C@H](COP(=O)(O)OP(=O)(O)O)[C@@H](O)[C@H]1O`, the inhibition entry (in data set [2]; in data set [4]; in the data set listed under Rattus norvegicus [5]) was “inactive” throughout. For the same compound, the Rf in data set [3] is reported as 0.53.
`O=C(CI)NCCCCCNc1ncnc2c1ncn2[C@@H]1O[C@H](COP(=O)(O)OP(=O)(O)O)[C@@H](O)[C@H]1O`: the inhibition result (in data set [2]; in [4]; in the data set filed under Rattus norvegicus [5]) was “inactive” throughout. Also, the Rf in data set [3] turned out to be 0.6. Moreover, the Activity in data set [15] was 7%; in data set [16], 8%.
Take `O=C(CI)NCCCCCCCCNc1ncnc2c1ncn2[C@@H]1O[C@H](COP(=O)(O)OP(=O)(O)OP(=O)(O)O)[C@@H](O)[C@H]1O`: the inhibition result in data set [2] is “inactive”.
Consider `O=C(CI)NCCCCCCCNc1ncnc2c1ncn2[C@@H]1O[C@H](COP(=O)(O)OP(=O)(O)O)[C@@H](O)[C@H]1O`, for which the inhibition entry (in data set [2]; in data set [4]; in the data set listed under Rattus norvegicus [5]) was “inactive” each time. Besides, the Rf in data set [3] was determined as 0.68. The Activity in data set [15] was 25%; in data set [16], 12%.
Regarding `O=C(CI)NCCCNc1ncnc2c1ncn2[C@@H]1O[C@H](COP(=O)(O)OP(=O)(O)O)[C@@H](O)[C@H]1O`, the inhibition entry (in data set [2]; in data set [4]; in the data set listed under Rattus norvegicus [5]) was “inactive” in each case. This compound returned a Rf in data set [3] of 0.55.
For `O=C(CI)NCCCCCCNc1ncnc2c1ncn2[C@@H]1O[C@H](COP(=O)(O)OP(=O)(O)O)[C@@H](O)[C@H]1O`, the inhibition entry (in data set [2]; in data set [4]; in the data set listed under Rattus norvegicus [5]) was “inactive” throughout. In addition, the Rf in data set [3] was determined as 0.65. Besides, the Activity in data set [15] was determined as 19%; in data set [16], 9%.
Regarding `CC(=O)NCCCCCCCCNc1ncnc2c1ncn2[C@@H]1O[C@H](COP(=O)(O)OP(=O)(O)O)[C@@H](O)[C@H]1O`, in data set [2], the inhibition result is “inactive”. Besides, the Activity in data set [16] was determined as 9%.
